Reference: ChEMBL document CHEMBL3526126, “Amide hydrolysis of a novel chemical series of microsomal prostaglandin E synthase-1 inhibitors induces kidney toxicity in the rat” (Drug Metab Dispos, 2013)

Experiments:
[1] = test system: Rattus norvegicus; experiment: Toxicity in Wistar Hannover rat kidney assessed as increase in organ weight at 1000 umol/kg, po qd administered for 7 days measured on day 7 by necroscopic analysis; format: organism-based; settings: in vivo, 168 h
[2] = test system: Rattus norvegicus; experiment: Toxicity in Wistar Hannover rat kidney assessed as presence of dilated tubules with cellular remnants within lumen at 1000 umol/kg, po qd administered for 7 days measured on day 7 by necroscopic analysis; format: organism-based; settings: in vivo, 168 h
[3] = test system: Rattus norvegicus; experiment: Toxicity in Wistar Hannover rat kidney assessed as presence of dilated tubules mixed with basophils at 1000 umol/kg, po qd administered for 7 days measured on day 7 by necroscopic analysis; format: organism-based; settings: in vivo, 168 h
[4] = test system: Rattus norvegicus; experiment: Toxicity in Wistar Hannover rat kidney assessed as dilated tubules with hypertrophic nuclei and cytoplasm at 1000 umol/kg, po qd administered for 7 days measured on day 7 by necroscopic analysis; format: organism-based; settings: in vivo, 168 h
[5] = test system: Rattus norvegicus; experiment: Toxicity in Wistar Hannover rat kidney assessed as multiple pyogranuloma in renal pelvis at 1000 umol/kg, po qd administered for 7 days measured after day 8 by hematoxylin/eosin staining-based light microscopic analysis; format: organism-based; settings: in vivo, 168 h
How it was run: (§1)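 Wistar Hannover rats, about 8 weeks old, were gavaged once daily (10 ml/kg) for 7 days. One day after the last dose they were killed by carotid exsanguination under isoflurane/oxygen. Kidneys were fixed in buffered formalin, embedded in paraffin, sectioned, stained with hematoxylin and eosin, and examined by light microscopy.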

[6] = test system: Rattus norvegicus; experiment: Toxicity in Wistar Hannover rat kidney assessed as free crystals in renal pelvis at 1000 umol/kg, po qd administered for 7 days measured after day 8 by hematoxylin/eosin staining-based light microscopic analysis; format: organism-based; settings: in vivo, 168 h; how it was run: as §1
[7] = test system: Rattus norvegicus; experiment: Toxicity in Wistar Hannover rat kidney assessed as transitional cell hyperplasia at 1000 umol/kg, po qd administered for 7 days measured after day 8 by hematoxylin/eosin staining-based light microscopic analysis; format: organism-based; settings: in vivo, 168 h; how it was run: as §1
[8] = test system: Rattus norvegicus; experiment: Toxicity in Wistar Hannover rat kidney assessed as increase in plasma urea level at 1000 umol/kg, po qd administered for 7 days measured on day 7; format: organism-based; settings: in vivo, 168 h
How it was run: (§2)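 Wistar Hannover rats, about 8 weeks old, were acclimatized about 2 weeks and randomized by body weight. Dosing was by oral gavage (10 ml/kg) once daily for 7 days, with vehicle controls. At the end of dosing, plasma (lithium heparin) was taken from the orbital plexus under isoflurane/oxygen anaesthesia, and urea and creatinine were measured.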

[9] = test system: Rattus norvegicus; experiment: Toxicity in Wistar Hannover rat kidney assessed as increase in plasma creatinine level at 1000 umol/kg, po qd administered for 7 days measured on day 7; format: organism-based; settings: in vivo, 168 h; how it was run: as §2
[10] = Drug metabolism in Sprague-Dawley rat hepatocytes assessed as formation of benzene-1,2-disulfonamide metabolite M1 at 1 to 10 uM by LC-MS analysis; format: ADME, cell-based, Hepatocyte
How it was run: (§3)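 Hepatocytes at 1 × 10^6 cells/ml in William's medium incubated at 37°C with gentle shaking under 5% CO2. Substrate was at […]. Metabolites were analysed by LC-MS.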

[11] = Drug metabolism in Sprague-Dawley rat hepatocytes assessed as formation of benzene-1,2-disulfonamide metabolite M1 at 1 to 10 uM by radio monitoring method; format: ADME, cell-based, Hepatocyte
How it was run: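 Hepatocytes at 1 × 10^6 cells/ml in William's medium were incubated at 37°C with gentle shaking under 5% CO2, with substrate at […]. Separation was on an Atlantis T3 column (100 × 4.6 mm) at 1 ml/min, split 1:20 to the ion source and a flow scintillation monitor. Scintillation cocktail was added at 4 ml/min through a 0.5 ml flow cell.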

[12] = test system: Rattus norvegicus; experiment: Drug metabolism in Wistar Hannover rat assessed as formation of oxidized and sulfate-conjugated metabolite in plasma at 500 umol/kg, po qd administered for 7 days measured on day 7 by LC-MS analysis; format: ADME, organism-based; settings: in vivo, 168 h
[13] = Drug metabolism in cryopreserved human hepatocytes assessed as amide hydrolysis at 1 to 10 uM by LC-MS analysis; format: ADME, cell-based, Hepatocyte; how it was run: as §3
[14] = Drug metabolism in Beagle dog hepatocytes assessed as amide hydrolysis at 1 to 10 uM by LC-MS analysis; format: ADME, cell-based, Canis lupus familiaris, Hepatocyte
How it was run: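 Cryopreserved male Beagle dog hepatocytes at 1 × 10^6 cells/ml in William's medium, shaken gently at 37°C under 5% CO2. Substrate was tested at two concentrations (1 and 10). Metabolites, including amide-hydrolysis products, were analysed by LC-MS.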

[15] = Drug metabolism in freshly prepared human hepatocytes assessed as amide hydrolysis at 1 to 10 uM by LC-MS analysis; format: ADME, cell-based, Hepatocyte; how it was run: as §3
[16] = Effect on rat mPGES-1
[17] = Cmax in Sprague-Dawley rat at 1000 umol/kg, po qd administered for 7 days measured on day 7; format: ADME, organism-based; design: dose 1000 umol/kg, route oral; settings: in vivo
How it was run: (§4)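 Toxicity study 2: 2 female satellite rats per dose group. Dosing was once daily by oral gavage (10 ml/kg) for 7 days. Tail-vein EDTA blood was taken at 2, 4, 6, 7 and 24 h on day 1 and on day 7, then chilled and centrifuged to plasma. Parent and M1 were quantified by LC-MS/MS, with M1 measured in negative electrospray mode.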

[18] = AUC (0 to 24 hrs) in Sprague-Dawley rat at 1000 umol/kg, po qd administered for 7 days measured on day 7; format: ADME, organism-based; design: time < 24 hr, dose 1000 umol/kg, route oral; settings: plasma; how it was run: as §4
[19] = Cmax in Wistar Hannover rat at 1000 umol/kg, po qd measured on day 1; settings: in vivo
[20] = Cmax in male Wistar Hannover rat at 500 umol/kg, po qd measured on day 1; settings: in vivo
[21] = Cmax in male Wistar Hannover rat at 1000 umol/kg, po qd measured on day 1; settings: in vivo
[22] = Cmax in female Wistar Hannover rat at 500 umol/kg, po qd measured on day 1; settings: in vivo
[23] = AUC (0 to 24 hrs) in Wistar Hannover rat at 1000 umol/kg, po qd measured on day 1; settings: plasma
[24] = AUC (0 to 24 hrs) in male Wistar Hannover rat at 500 umol/kg, po qd measured on day 1; settings: plasma
[25] = AUC (0 to 24 hrs) in male Wistar Hannover rat at 1000 umol/kg, po qd measured on day 1; settings: plasma
[26] = AUC (0 to 24 hrs) in female Wistar Hannover rat at 500 umol/kg, po qd measured on day 1; settings: plasma
[27] = AUC (0 to 24 hrs) in female Wistar Hannover rat at 1000 umol/kg, po qd measured on day 1; settings: plasma
[28] = Cmax in male Wistar Hannover rat at 500 umol/kg, po qd administered for 7 days measured on day 7; settings: in vivo
[29] = AUC (0 to 24 hrs) in male Wistar Hannover rat at 500 umol/kg, po qd administered for 7 days measured on day 7; settings: plasma
[30] = AUC (0 to 24 hrs) in female Wistar Hannover rat at 500 umol/kg, po qd administered for 7 days measured on day 7; settings: plasma

NS(=O)(=O)c1ccccc1S(=O)(=O)NC(=O)c1ccc(C#Cc2ccccc2)cc1
Activity [1]: Toxic | Activity [2]: Toxic | Activity [3]: Toxic | Activity [4]: Toxic | Activity [5]: Toxic | Activity [6]: Toxic | Activity [7]: Toxic | Activity [8]: Toxic | Activity [9]: Toxic | Drug metabolism [10]: metabolite_not_detected | Drug metabolism [11]: metabolite_not_detected | Drug metabolism [12]: metabolite_detected | Drug metabolism [13]: metabolite_not_detected | Drug metabolism [14]: metabolite_not_detected | Drug metabolism [15]: metabolite_not_detected | Activity [16]: Not Active | Cmax [17]: 95 µM | AUC at 24 h [18]: 990 µM·h | Cmax [19]: 105 µM | Cmax [20]: 73 µM | Cmax [21]: 46 µM | Cmax [22]: 38 µM | AUC(0-t) at 24 h [23]: 1370 µM·h | AUC(0-t) at 24 h [24]: 840 µM·h | AUC(0-t) at 24 h [25]: 610 µM·h | AUC(0-t) at 24 h [26]: 450 µM·h | AUC(0-t) at 24 h [27]: 1020 µM·h | Cmax [28]: 68 µM | AUC at 24 h [29]: 480 µM·h | AUC at 24 h [30]: 430 µM·h
